In the library only some 4% were active in any assay of this set; here they are far more common.
Arrestin-AP2 inh: human beta-arrestin and AP2 interaction inhibition | FITC-arrestin peptide / GST-AP2 beads, flow cytometry; AP2 beta2 appendage carries R879A mutation | 0.31% of 340,000 active | inhibition, % at 10 µM;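 active = inhibition above a set limit, near 3 SD of compounds lacking own fluorescence, cut at about 54% in these data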
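Assay system: GST-AP2 R879A bound to glutathione beads, E. coli-expressed; Medium: PBS with 0.05% Tween 20 and 0.1% BSA; Also added: fluorescein-tagged arrestin peptide at 50 nM final; Timing: 12 min plus 1 h, RT; Measured by: flow cytometry, FL1 (488/535 nm); Evaluation: percent drop in bead-associated FITC signal.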
NR3A LBD binder: modulates the human NR3A ligand-binding domain. NR3A LBD differential scanning fluorimetry, Tm shift; 0% = protein alone, 100% = glycine-bound protein. Tm shift relative to glycine control, % at 25 µM. 2.5% of 340,000 active;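 active = melting temperature shift of at least 10% of the positive control shift, at one fixed dose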
Cardio protect: myocardial damage modulation in H9c2 cells; H9c2 cardiomyocytes, H2O2 injury protection, ATPLite, 2 h; protection from H2O2 cell death, % at 20 µM; 0.63% of 360,000 active; AID 588492;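 active = compounds giving at least 50% protection of heart cells from peroxide-induced death in the single-dose screen, raw or plate-pattern-corrected value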
SENP1 FRET inh: blocks the human SENP1 SUMO protease catalytic domain; Q9P0U3; recombinant SENP1 catalytic domain, CyPet-SUMO1-YPet FRET cleavage; inhibition, % at 10 µM; 0.21% of 360,000 active; AID 624204;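 active = inhibition at least 30% at 10 µM, raw YFP signal under a set limit, fluorescence ratio 0.5 to 1.5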
Target sequence (Q9P0U3 419-644 limits assumed): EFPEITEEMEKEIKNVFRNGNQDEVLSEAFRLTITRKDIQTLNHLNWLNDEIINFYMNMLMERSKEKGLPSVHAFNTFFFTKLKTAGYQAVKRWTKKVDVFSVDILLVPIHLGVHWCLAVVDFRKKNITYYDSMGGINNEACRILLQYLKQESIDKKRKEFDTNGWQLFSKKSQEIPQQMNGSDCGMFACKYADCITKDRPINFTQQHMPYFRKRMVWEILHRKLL
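Assay system – human recombinant His6-tagged SENP1 catalytic domain enzyme · Input – SENP1 enzyme, 20 pM final · Buffer or medium – Tris pH 8 buffer plus EDTA, NaCl, BME, BSA, NP40, catalase · Schedule – 50 min reaction at room temperature · Technique – FRET read of cyan and yellow fluorescence · Control set – no-enzyme wells low, DMSO-plus-enzyme wells high control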
hiPSC survival: increases survival of single human iPS cells | 0.044% of 360,000 active | AID 602274 | survival enhancement, % at 20 µM | hiPSC single-cell survival, ATPlite luminescence; 100% = ROCK inhibitor wells, 0% = DMSO; in the data active = survival enhancement above about 18%;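 note: cells exposed to compounds for 16 hours before the ATP read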
FAS-TE inh: inhibitors of human fatty acid synthase thioesterase domain; P49327; recombinant FAS-TE, OMFH fluorogenic substrate, fluorescence endpoint; inhibition, % at 15 µM; 0.67% of 360,000 active; AID 602261;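 active = compounds whose normalised, plate-corrected inhibition of enzyme fluorescence in the single-dose primary screen is 50% or more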
Hits are given with their value; i = inactive; nt = not tested or not shown.

SMILES | Arrestin-AP2 inh | NR3A LBD binder | Cardio protect | SENP1 FRET inh | hiPSC survival | FAS-TE inh
CN(C)CCN1CCN(C2CN(Cc3cn(Cc4ccc(F)cc4)nn3)S(=O)(=O)C2)CC1 (configuration not stated) | nt | nt | nt | i | i | i
COc1ccc(OC)c(/C=C2\S/C(=N/NC(=O)c3ccc4ccccc4c3)NC2=O)c1 | i | 17 | 58 | i | i | i
CN1CCN(C(c2ccc(Cl)cc2)c2cc(Cl)c3cccnc3c2O)CC1 (configuration not stated) | i | 34 | i | i | i | i
O=C(c1cccc(S(=O)(=O)NCc2ccccc2)c1)N1CCN(c2ccccc2Cl)CC1 | i | i | i | i | i | i
CCOC(=O)c1nn(-c2cccc(OC)c2)c2nc(Nc3ccccc3)cc(=O)n12 | i | i | 52 | i | i | i
CCCCCOC(=O)C1C(c2ccccc2)C(C(=O)O)C1c1ccccc1 (configuration not stated) | i | 10 | i | i | i | i
NC(=S)NNC(=O)c1cc(C(F)(F)F)cc(C(F)(F)F)c1 | i | 31 | i | i | i | i
O=C(Nc1ccccc1)Nc1ccc(F)c([N+](=O)[O-])c1 | i | 26 | i | i | i | i
CCCSc1nc(N2CCOCC2)c2c(c1C#N)CC(C)(C)SC2 | i | i | i | i | 23 | i
NS(=O)(=O)c1ccc(NC(=O)COC(=O)c2ccc(S(=O)(=O)N3CCOCC3)cc2)cc1 | i | 14 | i | i | i | i
CC1=C(C(=O)N(C)C)CC(CC(=O)NC2CCCCC2)C(=O)N1Cc1ccc(F)cc1 (configuration not stated) | nt | nt | i | i | i | i
Cc1ccc(N(CCC#N)C(=O)CSc2nc3ccccc3c(=O)[nH]2)cc1 | i | i | 80 | i | i | i
Cc1ccc(Nc2ccc(C(=O)NCCc3ccccc3)cn2)cc1 | i | 24 | i | i | i | i
CCNC(=O)C1(C)CCN(C(=O)c2ccc(C(F)(F)F)cc2)C1 (configuration not stated) | nt | nt | i | i | i | i
COc1cc(CN2C[C@@H](CO)O[C@@H](n3cnc4c(N5CCOCC5)ncnc43)C2)cc(OC)c1OC | nt | nt | i | i | i | i
O=C(CSc1nc2ccccc2c(=O)[nH]1)c1ccccc1 | i | i | 51 | i | i | i
CCOC(=O)c1cnc(-n2nc(C)cc2C)nc1NCc1ccccc1 | i | i | 63 | i | i | i
Oc1ccc(Br)cc1-c1cc(-c2ccc(Cl)cc2)n[nH]1 | i | 42 | i | i | i | i
O=C(Nc1ccc([N+](=O)[O-])cc1)Nc1ccc(Cl)cc1F | i | 22 | i | i | i | i
O=C(CSc1ccc([N+](=O)[O-])cc1)Nc1cccc(S(=O)(=O)Nc2ccccc2F)c1 | i | 24 | i | i | i | i
CC1(C(=O)NC2CCCCC2)CCC(=O)N1CCOc1ccccc1 (configuration not stated) | nt | nt | i | i | i | i
CCCCN(C=O)c1c(CC)nc2c(OCc3ccc(S(C)(=O)=O)cc3)cccn12 | nt | nt | i | i | i | i
COc1ccc(C2C3=C(CC(C)(C)CC3=O)N(CCN3CCOCC3)C3=C2C(=O)CC(C)(C)C3)cc1 | i | i | i | i | i | i
CCCCC1CCC(C(=O)Nc2ccc(S(=O)(=O)Nc3nccs3)cc2)CC1 (configuration not stated) | i | 15 | i | i | i | i
CCN(CC)CCNC(=O)c1ccc(Cl)c(S(=O)(=O)Nc2ccccc2OC)c1 | i | i | i | i | i | i
SMILES | Arrestin-AP2 inh | NR3A LBD binder | Cardio protect | SENP1 FRET inh | hiPSC survival | FAS-TE inh
COc1ccc2occ(C(=O)c3coc4ccc(O)c(CN(C)C)c34)c2c1 | i | i | 61 | i | i | i
Cc1ccc(S(=O)(=O)Nc2nc(C)c(NC(=O)Nc3ccc(Cl)cc3Cl)s2)cc1 | i | 28.1 | i | i | i | i
CC(Oc1ccccc1F)c1nnc(SCC(=O)NCc2ccc3c(c2)OCO3)o1 (configuration not stated) | i | i | i | i | i | i
COc1ccc(NC(=O)c2cc(C3CCCCN3C(=O)c3ccccc3)on2)c(C)c1 (configuration not stated) | nt | nt | i | i | i | i
O=C(COC(=O)c1ccccc1O)Nc1ccc2ccccc2c1 | i | 15 | i | i | i | i
O=[N+]([O-])c1cccc(NC(=S)Nc2nc(-c3ccccc3Cl)cs2)c1 | i | 17 | i | i | i | i
COc1cccc(/C=N/NC(=O)CNC(=O)C2COc3ccccc3O2)c1O (configuration not stated) | i | i | 66 | i | i | i
C=CCN(Cc1nc(-c2ccccc2)no1)C(=O)c1ccoc1C | i | 14 | i | i | i | i
Cc1cc(C)cc(CC(=O)N2CCC2(C)C(=O)NS(=O)(=O)c2cc(C)ccc2F)c1 (configuration not stated) | nt | nt | i | i | i | i
O=C(NCc1cccc(C(F)(F)F)c1)c1ccc2sc([C@H]3C[C@H](O)[C@@H](CO)O3)nc2c1 | nt | nt | i | i | i | i

Compound activity (PubChem)
